Reference: ChEMBL document CHEMBL1146227, “Metabolically labile cannabinoid esters: a 'soft drug' approach for the development of cannabinoid-based therapeutic drugs” (Bioorg Med Chem Lett, 2007)

Key:
Cannabinoid receptor 1 = Cannabinoid receptor 1 (Homo sapiens, UniProt P21554); assay: Displacement of [3H]CP-55940 from human CB1 receptor
Cannabinoid receptor 2 = Cannabinoid receptor 2 (Homo sapiens, UniProt P34972); assay: Displacement of [3H]CP-55940 from human CB2 receptor
Outline: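 HEK cells transfected with human recombinant CB2 used for competition binding against [3H]CP-55,940 (Kd 0.31 nM) at 0.084 nM with increasing test compound concentrations; Ki derived from IC50 via Cheng-Prusoff equation; means of at least three separate experiments run in duplicate.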

Chain of Cannabinoid receptor 1 (P21554 whole entry): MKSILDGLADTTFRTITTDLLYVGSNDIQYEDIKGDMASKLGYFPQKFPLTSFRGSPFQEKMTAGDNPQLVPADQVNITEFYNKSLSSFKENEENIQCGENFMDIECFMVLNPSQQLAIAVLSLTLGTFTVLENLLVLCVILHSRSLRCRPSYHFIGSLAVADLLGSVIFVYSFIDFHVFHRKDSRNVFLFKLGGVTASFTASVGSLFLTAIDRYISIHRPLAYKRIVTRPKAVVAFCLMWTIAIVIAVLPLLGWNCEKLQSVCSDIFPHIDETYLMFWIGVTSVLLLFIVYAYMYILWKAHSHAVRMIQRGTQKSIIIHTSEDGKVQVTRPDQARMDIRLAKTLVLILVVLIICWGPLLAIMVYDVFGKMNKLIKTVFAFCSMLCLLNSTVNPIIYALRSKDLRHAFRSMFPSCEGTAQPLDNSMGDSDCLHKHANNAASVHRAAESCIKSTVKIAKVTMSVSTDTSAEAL
Chain of Cannabinoid receptor 2 (P34972 whole entry): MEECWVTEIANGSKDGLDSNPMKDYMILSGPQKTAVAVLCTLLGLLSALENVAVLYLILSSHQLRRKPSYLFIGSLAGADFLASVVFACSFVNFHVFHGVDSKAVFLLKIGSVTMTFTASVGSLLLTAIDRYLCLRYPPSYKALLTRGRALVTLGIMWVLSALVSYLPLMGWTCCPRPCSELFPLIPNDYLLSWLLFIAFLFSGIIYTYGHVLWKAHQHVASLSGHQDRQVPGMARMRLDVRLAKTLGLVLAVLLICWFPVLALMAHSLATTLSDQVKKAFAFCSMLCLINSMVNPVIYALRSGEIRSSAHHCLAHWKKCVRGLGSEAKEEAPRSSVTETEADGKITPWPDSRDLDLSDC

CCCCOC(=O)c1cc(O)c(-c2cc(C)cc(C)c2)c(O)c1
Ki (Cannabinoid receptor 1): 2.6 µM
Ki (Cannabinoid receptor 2): > 3.2 µM

COC(=O)c1cc(O)c(-c2cc(C)cc(C)c2)c(O)c1
Ki (Cannabinoid receptor 1): > 10 µM
Ki (Cannabinoid receptor 2): > 4.5 µM

COC(=O)c1cc(O)c(-c2cc(C)cc(C)c2)c(OC)c1
Ki (Cannabinoid receptor 1): > 10 µM
Ki (Cannabinoid receptor 2): > 6.4 µM

Cc1cc(C)cc(-c2c(O)cc(C(=O)O)cc2O)c1
Ki (Cannabinoid receptor 1): > 10 µM
Ki (Cannabinoid receptor 2): > 10 µM

COc1cc(C(=O)O)cc(OC)c1-c1cc(C)cc(C)c1
Ki (Cannabinoid receptor 1): > 10 µM
Ki (Cannabinoid receptor 2): > 10 µM

CCCCCOC(=O)c1cc(O)c(-c2cc(C)cc(C)c2)c(O)c1
Ki (Cannabinoid receptor 1): 2 µM
Ki (Cannabinoid receptor 2): > 1.1 µM

CCCCCOC(=O)c1cc(O)c(-c2ccccc2)c(O)c1
Ki (Cannabinoid receptor 1): > 10 µM
Ki (Cannabinoid receptor 2): > 4 µM

COc1cc(C(=O)O)cc(O)c1-c1cc(C)cc(C)c1
Ki (Cannabinoid receptor 1): > 10 µM
Ki (Cannabinoid receptor 2): > 10 µM

CCCCCOC(=O)c1cc(OC)c(-c2cc(C)cc(C)c2)c(OC)c1
Ki (Cannabinoid receptor 1): > 10 µM
Ki (Cannabinoid receptor 2): > 10 µM

CCCCCOC(=O)c1cc(O)c(-c2cc(C)cc(C)c2)c(OC)c1
Ki (Cannabinoid receptor 1): 1.4 µM
Ki (Cannabinoid receptor 2): 0.27 µM
